In all, about 62,000 compounds went through this assay and about 130 (0.21%) were called active. This is one part of a sample in which actives are shown more often than they occur.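 How the source made its calls: active means inhibition above the mean of all tested compounds plus 3 SD (cut at about 40% in these data); inactive means the rest.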
test: lowered NF-kB luciferase signal in HEK293 cells – cell-based, HEK-293 luciferase reporter, PMA/ionomycin, luminescence, antigen receptor NF-kB inhibitor project, primary screen (AID 465); settings: HEK-293 NF-kB luciferase reporter, at 3 µM, stronger effect = higher value;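 further: 0% = stimulated DMSO wells and 100% = 10 µM reference inhibitor 5653914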
Summary of the method: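 Signal: luciferase luminescence; Material: HEK-293 cells with stable firefly luciferase reporter driven by four HIV NF-kB elements; Probe or stimulus: PMA with ionomycin; Replication: tested once; Times: 1 h compound pretreatment, then 16 h stimulation at 37 °C, 5% CO2; Benchmarks: DMSO and 10 µM reference inhibitor; Evaluation: per-plate % inhibition versus controls.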

inhibition, inactive:
COC(=O)c1ccc(NC(=O)CN(c2ccc(C)cc2)S(=O)(=O)c2c(C)n[nH]c2C)cc1 21.2%, Cc1ccn2cc(C(=O)NC3CCN(Cc4ccccc4)CC3)nc2c1 6.4%, COc1ccc2c(c1)CCc1c(C(=O)Nc3c(C)n(C)n(-c4ccccc4)c3=O)noc1-2 23.3%, COc1cc(Cl)c(C)cc1NC(=O)CSc1nnc(-c2ccco2)n1CC(C)C 14.8%, CC(C)(C)OC(=O)c1c(N)n(CCCN2CCCC2=O)c2nc3ccccc3nc12 11.9%, CC(=O)N1CCN(c2ccc(NCc3ccc(C(C)C)cc3)cc2)CC1 -0.9%, O=C(Cc1c(F)cccc1Cl)N1CCN(C(=O)c2ccco2)CC1 10.7%, CCN(CC)CCNC(=O)Cn1cnc2sc(C)c(S(=O)(=O)N3CCOCC3)c2c1=O 4.3%, O=C(O)CCCC(=O)Nc1ccccc1-n1ccnc1 -1.2%, C=CCC(NCCCO)c1cccc(OC)c1OC (configuration not stated) 7.1%, CC(C)CCn1c(CN(C)Cc2ccccc2)nc2c1c(=O)n(C)c(=O)n2C 10.4%, CCOc1ccc(OCc2ccc(C(=O)Nc3cccc(C)n3)o2)cc1 -17.7%, O=C(Cc1nn[nH]n1)NCCC1=CCCCC1 4.2%, CCc1c(C)nc2cc(-c3cccs3)[nH]n2c1=O 0.4%, CCOCCc1c(O)nc(SCC(=O)NCc2ccco2)[nH]c1=O 2.4%, CC(Sc1nncn1C)C(=O)Nc1ccccc1-c1ccccc1 (configuration not stated) 14.4%, O=C(CN1C(=O)NC2(CCCCC2)C1=O)NCCC1=CCCCC1 17.4%, O=C(O)C1CCCN1S(=O)(=O)c1ccc2c(c1)CCC2 (configuration not stated) 15.4%, O=C(NCCN=C1NS(=O)(=O)c2ccccc21)c1ccc(S(=O)(=O)N2CCOCC2)cc1 11.1%, CC1(C)CC(=O)C2=C(C1)NCN(CCCN1CCOCC1)C2 3.7%, O=C(NCCCCO)C(F)(F)C(F)(F)C(F)(F)C(=O)NCCCCO 13.3%, CCOc1ncccc1C(=O)OCc1cn2cc(Cl)ccc2n1 7.4%, O=C(C(NS(=O)(=O)c1cccc2nsnc12)c1ccccc1)N1CCN(c2ccccn2)CC1 (configuration not stated) 10.9%, Cc1c(C(=O)N2CC(C)OC(C)C2)sc2nc(-c3ccccc3)cn12 (configuration not stated) -1.4%, Cc1nnc(Sc2nc3c(c(=O)[nH]c(=O)n3C)n2Cc2ccccc2)s1 -1.3%, CCCC(CCC(=O)OC)(C(=O)OCC)c1csc(N)n1 (configuration not stated) 2.1%, Cc1nc(C)c(C(=O)Nc2ccc(C)c(F)c2)o1 19.9%, COCCCN1C(=O)C(=O)/C(=C(/O)c2ccc3c(c2)CC(C)O3)C1c1cccnc1 (configuration not stated) 7.3%, N#CC1=C(N)OC2=C(C(=O)CCC2)C1C1CC=CCC1 (configuration not stated) 16.6%, O=C(CN1C2CCC1CC(NC(=O)C1CC1)C2)NCc1ccccc1 (configuration not stated) 7.7%, COC(=O)[C@H](C)NC(=O)Nc1ccc(OC(F)(F)F)cc1 11.6%, CCOC(=O)N1CCN(C(=O)c2nn(-c3ccc(C)cc3)c(=O)c3c2c2ccccc2n3C)CC1 20.4%, O=C(NC1CCCCC1)C1CCCN(S(=O)(=O)c2cccs2)C1 (configuration not stated) 10.2%, Cc1nc2c(-c3ccc(F)cc3)c(C)nn2c(C)c1CCC(=O)N1CCN(c2ccccn2)CC1 0.2%, CCOc1cc(C(=O)N2CCc3cc(OC)c(OC)cc3C2)ccc1OC(F)F 31.7%, CCN(CC)C(=O)N1CCN(C(=O)c2ccc(C)cn2)CC1 4.3%, COc1cccc(NC(=O)Cn2cnc3sc(C)c(S(=O)(=O)N4CCN(C)CC4)c3c2=O)c1 11.9%, O=C(Nc1cccc2c1CCCC2)C1CCN(C(=O)NC2CCCCC2)CC1 16.4%, COc1ccc2c(Cl)c(-c3nnco3)sc2c1 26.5%, CCC1Oc2ccc(Cl)cc2N(CC(=O)O)C1=O (configuration not stated) 10.2%, Cc1cc(Cl)c(S(=O)(=O)NCCC(=O)O)cc1OCC(N)=O 1.4%, CCN(CC)S(=O)(=O)c1cc(C(=O)Nc2ccccn2)ccc1C -11.3%, CCCCN(C)Cc1c(C)[nH]c2ccc(Cl)cc2c1=O 9.1%, CC1C(c2ccccc2)=[N+]([O-])C2(CCCC2)N1O (configuration not stated) 5.7%, O=P(c1cccs1)(c1cccs1)c1cccs1 22.9%, CCOC(=O)N1CCN(C(=O)COc2ccc(Br)cc2)CC1 3.3%, CCOC(=O)c1cnc(SCC(=O)NCc2ccco2)nc1N -2%

Reference: PubChem BioAssay AID465 (The Scripps Research Institute Molecular Screening Center, 2006)
